Assay results: ChEMBL document CHEMBL3232989, “First identification of boronic species as novel potential inhibitors of the Staphylococcus aureus NorA efflux pump” (J Med Chem, 2014)

Tests used:
[1] = biological target: T1, Quinolone resistance protein NorA (Staphylococcus aureus) (UniProt P0A0J7); experiment: Inhibition of NorA in fluoroquinolone-resistant Staphylococcus aureus 1199B assessed as potentiation of 4 ug/ml of ciprofloxacin MIC at 100 ug/ml after 24 hrs by microdilution method
T1 sequence (whole entry): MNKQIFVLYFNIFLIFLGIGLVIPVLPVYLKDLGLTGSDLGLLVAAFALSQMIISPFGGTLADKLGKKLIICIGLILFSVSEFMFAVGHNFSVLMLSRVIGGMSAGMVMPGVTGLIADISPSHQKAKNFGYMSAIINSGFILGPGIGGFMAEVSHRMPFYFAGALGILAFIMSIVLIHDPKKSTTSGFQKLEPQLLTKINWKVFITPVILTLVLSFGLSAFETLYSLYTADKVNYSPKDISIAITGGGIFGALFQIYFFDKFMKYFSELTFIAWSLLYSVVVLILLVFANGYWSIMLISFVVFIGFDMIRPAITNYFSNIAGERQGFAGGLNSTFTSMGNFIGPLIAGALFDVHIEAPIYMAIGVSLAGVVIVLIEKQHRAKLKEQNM
How it was run: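 Combination with ciprofloxacin 4 μg/mL (MIC/4) against SA-1199B in MH broth microdilution, 10^6 CFU/mL, 24 h at 37 °C, read at 620 nm and visually. Compounds are first screened at 100 μg/mL; actives are 2-fold serially diluted. MMC4 is the lowest inhibitor concentration giving antibacterial activity with subinhibitory ciprofloxacin. Duplicates.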

[2] = test system: Staphylococcus aureus; experiment: Toxicity in Staphylococcus aureus ATCC 25923 at 100 ug/ml after 24 hrs by microdilution method; format: organism-based
How it was run: (§1)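 Single-point screen at 100 μg/mL of compound alone in MH broth microdilution, 10^6 CFU/mL, 24 h at 37 °C. Growth is read at 620 nm and visually, giving percent growth inhibition. Compounds inhibiting more than 90% then go to MIC determination. Duplicates.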

[3] = test system: Staphylococcus aureus; experiment: Toxicity in fluoroquinolone-resistant Staphylococcus aureus 1199B expressing NorA at 100 ug/ml after 24 hrs by microdilution method; format: organism-based; how it was run: as §1
[4] = test system: Staphylococcus aureus; experiment: Toxicity in Staphylococcus aureus ATCC 25923 after 24 hrs by microdilution method; format: organism-based
How it was run: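 Mueller–Hinton broth microdilution; inoculum from frozen culture grown 18 h at 37 °C, 10^6 CFU/mL per well. Compounds (10 mg/mL DMSO stock) in 2-fold serial dilutions, highest 128 mg/L, first screened at 100 μg/mL. MIC = complete growth inhibition after 24 h at 37 °C, read at 620 nm and visually; duplicate; ampicillin control.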

Structure (SMILES) | Activity [1] | growth inhibition (GI) [2] | growth inhibition (GI) [3] | MIC [4]
CC(C)(O)C(C)(C)OB(OC(C)(C)C(C)(C)O)c1cccnc1C#N | > 128 µg/mL | < 90% | < 90% | >= 64 ug ml-1
OB(O)c1cc(Br)cnc1Cl | 32 µg/mL | < 90% | < 90% | >= 64 ug ml-1
OB(O)c1ccccc1F | 16 µg/mL | < 90% | < 90% | >= 64 ug ml-1
OB(O)c1ccc(F)nc1 | 32 µg/mL | < 90% | < 90% | >= 64 ug ml-1
OB(O)c1cccnc1OCc1ccccc1 | 32 µg/mL | < 90% | < 90% | >= 64 ug ml-1
CC(C)(O)C(C)(C)OB(OC(C)(C)C(C)(C)O)c1cccnc1F | > 128 µg/mL | < 90% | < 90% | >= 64 ug ml-1
Cn1c(B2OC(C)(C)C(C)(C)O2)cnc1Cl | 128 µg/mL | < 90% | < 90% | >= 64 ug ml-1
Cc1cc(B(O)O)c(C)s1 | 16 µg/mL | < 90% | < 90% | >= 64 ug ml-1
OB(O)c1ccc2[nH]ncc2c1 | 32 µg/mL | < 90% | < 90% | >= 64 ug ml-1
Cc1cc(B(OC(C)(C)C(C)(C)O)OC(C)(C)C(C)(C)O)cnc1N1CCOCC1 | 32 µg/mL | < 90% | < 90% | >= 64 ug ml-1
CC(C)(O)C(C)(C)OB(OC(C)(C)C(C)(C)O)c1ccnc(F)c1Cl | 16 µg/mL | < 90% | < 90% | >= 64 ug ml-1
CC(C)(O)C(C)(C)OB(OC(C)(C)C(C)(C)O)c1ccncc1Br | > 128 µg/mL | < 90% | < 90% | >= 64 ug ml-1
CC(C)(O)C(C)(C)OB(OC(C)(C)C(C)(C)O)c1ccc(F)nc1 | 128 µg/mL | < 90% | < 90% | >= 64 ug ml-1
F[B-](F)(F)c1cccnc1.[K+] | > 128 µg/mL | < 90% | < 90% | >= 64 ug ml-1
O[B-](O)(O)c1cccnc1.[Na+] | 128 µg/mL | < 90% | < 90% | >= 64 ug ml-1
OB(O)c1ccccc1 [PHENYLBORONIC ACID] | 32 µg/mL | < 90% | < 90% | >= 64 ug ml-1
CC(C)(O)C(C)(C)OB(OC(C)(C)C(C)(C)O)c1ccnc(Cl)c1 | 128 µg/mL | < 90% | < 90% | >= 64 ug ml-1
Cc1cc(B(O)O)cnc1Br | 32 µg/mL | < 90% | < 90% | >= 64 ug ml-1
CC(C)(O)C(C)(C)OB(OC(C)(C)C(C)(C)O)c1ccncc1C#N | > 128 µg/mL | < 90% | < 90% | >= 64 ug ml-1
OB(O)c1cc(Cl)ncc1Cl | 64 µg/mL | < 90% | < 90% | >= 64 ug ml-1
CCc1ccc(B(OC(C)(C)C(C)(C)O)OC(C)(C)C(C)(C)O)cc1 | 32 µg/mL | < 90% | < 90% | >= 64 ug ml-1
CC(C)(O)C(C)(C)OB(OC(C)(C)C(C)(C)O)c1ccncc1Cl | > 128 µg/mL | < 90% | < 90% | >= 64 ug ml-1
CCOC(=O)c1ccccc1B(O)O | > 128 µg/mL | < 90% | < 90% | >= 64 ug ml-1
CC1(C)OB(c2cnn(C(=O)c3ccccc3)c2)OC1(C)C | 128 µg/mL | < 90% | < 90% | >= 64 ug ml-1

Structure (SMILES) | Activity [1] | growth inhibition (GI) [2] | growth inhibition (GI) [3] | MIC [4]
CC(=O)n1nc(C)c2cc(B3OC(C)(C)C(C)(C)O3)ccc21 | 128 µg/mL | < 90% | < 90% | >= 64 ug ml-1
COc1ncccc1B(O)O | 16 µg/mL | < 90% | < 90% | >= 64 ug ml-1
CC(C)(C)OC(=O)n1ncc2cc(B3OC(C)(C)C(C)(C)O3)ccc21 | > 128 µg/mL | < 90% | < 90% | >= 64 ug ml-1
OB(O)c1ccnc(F)c1 | > 128 µg/mL | < 90% | < 90% | >= 64 ug ml-1
COc1nccc(B(OC(C)(C)C(C)(C)O)OC(C)(C)C(C)(C)O)c1Cl | 32 µg/mL | < 90% | < 90% | >= 64 ug ml-1
Cc1cc(B(O)O)cnc1N1CCOCC1 | 64 µg/mL | < 90% | < 90% | >= 64 ug ml-1
OB(O)c1ccnc(F)c1Cl | 16 µg/mL | < 90% | < 90% | >= 64 ug ml-1
CC(C)(O)C(C)(C)OB(OC(C)(C)C(C)(C)O)c1ccncc1F | > 128 µg/mL | < 90% | < 90% | >= 64 ug ml-1
OB(O)c1cncc(Oc2cncc(Cl)c2)c1 | 16 µg/mL | < 90% | < 90% | >= 64 ug ml-1
N#Cc1c(B(O)O)ccnc1Cl | > 128 µg/mL | < 90% | < 90% | >= 64 ug ml-1
N#Cc1cnccc1B(O)O | > 128 µg/mL | < 90% | < 90% | >= 64 ug ml-1
CC(C)(O)C(C)(C)OB(OC(C)(C)C(C)(C)O)c1ccnc(Cl)c1C#N | > 128 µg/mL | < 90% | < 90% | >= 64 ug ml-1
CC1(C)OB(c2ccc3c(cnn3COCC[Si](C)(C)C)c2)OC1(C)C | 16 µg/mL | < 90% | < 90% | >= 64 ug ml-1
COC(=O)[C@H]1[C@H]2C[C@@H]3c4[nH]c5cc(OC)ccc5c4CCN3C[C@H]2C[C@@H](OC(=O)c2cc(OC)c(OC)c(OC)c2)[C@@H]1OC [RESERPINE] | 4 µg/mL | – | – | >= 64 ug ml-1
Cc1cccc(C)c1B(O)O | > 128 µg/mL | < 90% | < 90% | >= 64 ug ml-1
CC1(C)OB(c2cncs2)OC1(C)C | > 128 µg/mL | < 90% | < 90% | >= 64 ug ml-1
CC(C)(C)OC(=O)n1cccc1B(O)O | > 128 µg/mL | < 90% | < 90% | >= 64 ug ml-1
OB(O)c1cccnc1Br | > 128 µg/mL | < 90% | < 90% | >= 64 ug ml-1
Cc1c[nH]nc1B(O)O | 64 µg/mL | < 90% | < 90% | >= 64 ug ml-1
CC(C)(O)C(C)(C)OB(OC(C)(C)C(C)(C)O)c1cc(Cl)ncc1Cl | 32 µg/mL | < 90% | < 90% | >= 64 ug ml-1
CC(C)(O)C(C)(C)OB(OC(C)(C)C(C)(C)O)c1ccncc1 | > 128 µg/mL | < 90% | < 90% | >= 64 ug ml-1
COc1ncccc1B(OC(C)(C)C(C)(C)O)OC(C)(C)C(C)(C)O | > 128 µg/mL | < 90% | < 90% | >= 64 ug ml-1
CC1(C)OB(c2cnc(-c3ccccc3)n2C(=O)c2ccccc2)OC1(C)C | 32 µg/mL | < 90% | < 90% | >= 64 ug ml-1
